From ChEMBL document CHEMBL1155016, “Locking the two ends of tetrapeptidic HTLV-I protease inhibitors inside the enzyme” (Bioorg Med Chem, 2008) come the findings set out here.

Broadly, the IC50 is the midpoint of a concentration-inhibition curve. A low value points to greater potency in that assay. What is called inhibition is the share of the control response that was lost under treatment. Read a high inhibition as a strong effect.

Starred links: 1 amine or outer side, 2 acyl side, 3 side chain; linkers in the order of their positions; H or OH if unused. Non-standard residues stand in square brackets, D forms with d. Residues, ends and D or L forms follow the SMILES beside them. X1 = O=C([C@@H](O)[C@H](Cc1ccccc1)N[*:1])[*:2]; Thz(5,5-Me2) = CC1(C)SCN[C@@H]1C(=O)O; Phg = N[C@H](C(=O)O)c1ccccc1; Tle = CC(C)(C)[C@H](N)C(=O)O

Assay [1] has as its target Protease (Human T-cell leukemia virus type I, UniProt Q82134, L40I). The assay is described as follows: Inhibition of HTLV1 protease L40I mutant. The method, boiled down:
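HTLV-I protease carrying the L40I substitution, which blocks autolysis and stabilises the enzyme; run by the group's earlier reported protocol; potency given as IC50 in nM.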

Assay [2] concerns the target Protease (Human immunodeficiency virus 1) (UniProt Q9YQ12). The assay is described as follows: Inhibition of HIV1 protease at 50 nM.

Sequence of Protease (Human immunodeficiency virus 1) (Q9YQ12 as listed by the source): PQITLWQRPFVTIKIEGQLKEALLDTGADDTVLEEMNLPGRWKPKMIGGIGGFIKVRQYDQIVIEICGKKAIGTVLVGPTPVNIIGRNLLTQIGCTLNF
Sequence of Protease (Q82134 entry or part of it L40I): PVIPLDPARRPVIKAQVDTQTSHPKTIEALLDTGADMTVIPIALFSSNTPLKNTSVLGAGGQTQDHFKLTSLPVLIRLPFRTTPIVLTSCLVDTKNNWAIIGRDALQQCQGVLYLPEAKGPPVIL

Consider `CC(C)CNC(=O)[C@H]1N(C(=O)[C@@H](O)[C@H](Cc2ccccc2)NC(=O)[C@@H](NC(=O)[C@@H](NC(=O)C(C)C)c2ccccc2)C(C)(C)C)CSC1(C)C`, for which, in assay [1], the IC50 came to 94 nM. Besides, the inhibition in assay [2] was over 98%.
The like results for `CCCC(=O)N[C@H](C(=O)N[C@H](C(=O)N[C@@H](Cc1ccccc1)[C@H](O)C(=O)N1CSC(C)(C)[C@H]1C(=O)NCCC(C)C)C(C)(C)C)c1ccccc1` were, in that order, 95 nM and over 98%.
In turn, `CC(C)CNC(=O)[C@H]1N(C(=O)[C@@H](O)[C@H](Cc2ccccc2)NC(=O)[C@@H](NC(=O)[C@@H](NC(=O)CC(C)C)c2ccccc2)C(C)(C)C)CSC1(C)C` returned a 50% inhibitory concentration (IC50) in assay [1] of 102 nM. The inhibition in assay [2] is over 98%.
In assay [1], `CCCC(=O)N[C@H](C(=O)N[C@H](C(=O)N[C@@H](Cc1ccccc1)[C@H](O)C(=O)N1CSC(C)(C)[C@H]1C(=O)NC(C)C(C)C)C(C)(C)C)c1ccccc1` (some centres not stated) gave an IC50 of 659 nM. The same compound came in with an inhibition in assay [2] of over 98%.
In assay [1], `CC(C)C(C)NC(=O)[C@H]1N(C(=O)[C@@H](O)[C@H](Cc2ccccc2)NC(=O)[C@@H](NC(=O)[C@@H](NC(=O)C2CC2)c2ccccc2)C(C)(C)C)CSC1(C)C` (some centres not stated) displayed an IC50 of 90 nM. Further, the inhibition in assay [2] was over 98%.
For `CC(C)CNC(=O)[C@H]1N(C(=O)[C@@H](O)[C@H](Cc2ccccc2)NC(=O)[C@@H](NC(=O)[C@@H](NC(=O)C(C)(C)C)c2ccccc2)C(C)(C)C)CSC1(C)C`, in that order: 83 nM and over 98%.
In assay [1], `CC(C)(C)[C@H](NC(=O)[C@@H](NC(=O)C1CC1)c1ccccc1)C(=O)N[C@@H](Cc1ccccc1)[C@H](O)C(=O)N1CSC(C)(C)[C@H]1C(=O)NCC1CC1` came in with an IC50 of 142 nM. This compound had an inhibition in assay [2] of over 98%.
For the compound `CC(=O)N[C@H](C(=O)N[C@H](C(=O)N[C@@H](Cc1ccccc1)[C@H](O)C(=O)N1CSC(C)(C)[C@H]1C(=O)NC(C)C(C)C)C(C)(C)C)c1ccccc1` (some centres not stated), half-maximal inhibition in assay [1] (IC50) was put at 136 nM. In assay [2], this compound came in with an inhibition of over 98%.
In turn, `CC(C)(C)CNC(=O)[C@H]1N(C(=O)[C@@H](O)[C@H](Cc2ccccc2)NC(=O)[C@@H](NC(=O)[C@@H](N)c2ccccc2)C(C)(C)C)CSC1(C)C` gave an IC50 in assay [1] of 180 nM. In assay [2], this compound yielded an inhibition of over 98%.
`CC(=O)N[C@H](C(=O)N[C@H](C(=O)N[C@@H](Cc1ccccc1)[C@H](O)C(=O)N1CSC(C)(C)[C@H]1C(=O)NCC1CC1)C(C)(C)C)c1ccccc1` returned an IC50 in assay [1] of 146 nM. This compound had an inhibition in assay [2] of over 98%.
In assay [1], `CC(=O)N[C@H](C(=O)N[C@H](C(=O)N[C@@H](Cc1ccccc1)[C@H](O)C(=O)N1CSC(C)(C)[C@H]1C(=O)NC(C)C(C)(C)C)C(C)(C)C)c1ccccc1` (some centres not stated) displayed an IC50 of 106 nM. In assay [2], this compound yielded an inhibition of over 98%.
`CC(C)CC(=O)N[C@H](C(=O)N[C@H](C(=O)N[C@@H](Cc1ccccc1)[C@H](O)C(=O)N1CSC(C)(C)[C@H]1C(=O)NCC1CC1)C(C)(C)C)c1ccccc1`: in assay [1], 132 nM corresponded to half-maximal inhibition (IC50). Besides, the inhibition in assay [2] was over 98%.
With `CC(C)(C)C(=O)N[C@H](C(=O)N[C@H](C(=O)N[C@@H](Cc1ccccc1)[C@H](O)C(=O)N1CSC(C)(C)[C@H]1C(=O)NCC1CC1)C(C)(C)C)c1ccccc1`, in assay [1], the IC50 worked out at 187 nM. In addition, the inhibition in assay [2] was over 98%.
In the case of `CC(C)C(=O)N[C@H](C(=O)N[C@H](C(=O)N[C@@H](Cc1ccccc1)[C@H](O)C(=O)N1CSC(C)(C)[C@H]1C(=O)NC(C)C(C)(C)C)C(C)(C)C)c1ccccc1` (some centres not stated), the IC50 in assay [1] worked out at 84 nM. Besides, in assay [2], the inhibition is over 98%.
`CCCC(=O)N[C@H](C(=O)N[C@H](C(=O)N[C@@H](Cc1ccccc1)[C@H](O)C(=O)N1CSC(C)(C)[C@H]1C(=O)NCC(C)(C)C)C(C)(C)C)c1ccccc1` returned an IC50 in assay [1] of 74 nM. The compound also came in with an inhibition in assay [2] of over 98%.
For `CC(C)CNC(=O)[C@H]1N(C(=O)[C@@H](O)[C@H](Cc2ccccc2)NC(=O)[C@@H](NC(=O)[C@@H](N)c2ccccc2)C(C)(C)C)CSC1(C)C`, in that order: 332 nM and over 98%.
Turning to `CC(C)C(C)NC(=O)[C@H]1N(C(=O)[C@@H](O)[C@H](Cc2ccccc2)NC(=O)[C@@H](NC(=O)[C@@H](N)c2ccccc2)C(C)(C)C)CSC1(C)C` (some centres not stated), it took 354 nM to reach half-maximal inhibition in assay [1] (IC50). In addition, the inhibition in assay [2] was over 98%.
The like results for `CCCC(=O)N[C@H](C(=O)N[C@H](C(=O)N[C@@H](Cc1ccccc1)[C@H](O)C(=O)N1CSC(C)(C)[C@H]1C(=O)NCC1CC1)C(C)(C)C)c1ccccc1` were, in that order, 113 nM and over 98%.
For the compound `CC(C)C(=O)N[C@H](C(=O)N[C@H](C(=O)N[C@@H](Cc1ccccc1)[C@H](O)C(=O)N1CSC(C)(C)[C@H]1C(=O)NCC(C)(C)C)C(C)(C)C)c1ccccc1`, in assay [1], the IC50 was 78 nM. The inhibition in assay [2] is over 98%.
`CC(C)CNC(=O)[C@H]1N(C(=O)[C@@H](O)[C@H](Cc2ccccc2)NC(=O)[C@@H](NC(=O)[C@@H](NC(=O)C2CC2)c2ccccc2)C(C)(C)C)CSC1(C)C` displayed an IC50 in assay [1] of 97 nM. In assay [2], this compound registered an inhibition of over 98%.
For `CCC(=O)N[C@H](C(=O)N[C@H](C(=O)N[C@@H](Cc1ccccc1)[C@H](O)C(=O)N1CSC(C)(C)[C@H]1C(=O)NCC(C)(C)C)C(C)(C)C)c1ccccc1`, the IC50 in assay [1] amounted to 98 nM. The same compound yielded an inhibition in assay [2] of over 98%.
The compound `C=CCCC(=O)N[C@H](C(=O)N[C@H](C(=O)N[C@@H](Cc1ccccc1)[C@H](O)C(=O)N1CSC(C)(C)[C@H]1C(=O)NC(C)C(C)C)C(C)(C)C)c1ccccc1` (some centres not stated) yielded an IC50 in assay [1] of 87 nM. For the same compound, the inhibition in assay [2] is over 98%.
Turning to `CC(NC(=O)[C@H]1N(C(=O)[C@@H](O)[C@H](Cc2ccccc2)NC(=O)[C@@H](NC(=O)[C@@H](N)c2ccccc2)C(C)(C)C)CSC1(C)C)C(C)(C)C` (some centres not stated), inhibition in assay [1] was half-maximal at 156 nM (IC50). This compound yielded an inhibition in assay [2] of over 98%.
As for `CSCC[C@H](NC(=O)[C@@H](NC(=O)[C@@H]1CCCN1C(=O)[C@@H](O)[C@H](Cc1ccccc1)NC(=O)[C@@H](NC(=O)[C@H](CCC(N)=O)NC(=O)[C@@H]1CCCN1)C(C)C)C(C)C)C(=O)N[C@@H](Cc1cnc[nH]1)C(=O)O`, 159 nM corresponded to half-maximal inhibition in assay [1] (IC50). The compound also displayed an inhibition in assay [2] of over 98%.
As for `CC(C)CC(=O)N[C@H](C(=O)N[C@H](C(=O)N[C@@H](Cc1ccccc1)[C@H](O)C(=O)N1CSC(C)(C)[C@H]1C(=O)NC(C)C(C)C)C(C)(C)C)c1ccccc1` (some centres not stated), half-maximal inhibition in assay [1] (IC50) required 107 nM. The inhibition in assay [2] was over 98%.
The like results for `CC(=O)N[C@H](C(=O)N[C@H](C(=O)N[C@@H](Cc1ccccc1)[C@H](O)C(=O)N1CSC(C)(C)[C@H]1C(=O)NCC(C)(C)C)C(C)(C)C)c1ccccc1` were, in that order, 113 nM and over 98%.
In turn, `CCC(=O)N[C@H](C(=O)N[C@H](C(=O)N[C@@H](Cc1ccccc1)[C@H](O)C(=O)N1CSC(C)(C)[C@H]1C(=O)NCC1CC1)C(C)(C)C)c1ccccc1` had a half-inhibitory concentration (IC50) in assay [1] of 145 nM. In addition, the inhibition in assay [2] is over 98%.
`CC(C)CC(=O)N[C@H](C(=O)N[C@H](C(=O)N[C@@H](Cc1ccccc1)[C@H](O)C(=O)N1CSC(C)(C)[C@H]1C(=O)NCC(C)(C)C)C(C)(C)C)c1ccccc1`: the midpoint of inhibition in assay [1], the IC50, lay at 82 nM. For the same compound, the inhibition in assay [2] was over 98%.
Compound `CC(C)CCNC(=O)[C@H]1N(C(=O)[C@@H](O)[C@H](Cc2ccccc2)NC(=O)[C@@H](NC(=O)[C@@H](N)c2ccccc2)C(C)(C)C)CSC1(C)C` returned an IC50 in assay [1] of 372 nM. In assay [2], the inhibition is over 98%.
`CCC(=O)N[C@H](C(=O)N[C@H](C(=O)N[C@@H](Cc1ccccc1)[C@H](O)C(=O)N1CSC(C)(C)[C@H]1C(=O)NC(C)C(C)(C)C)C(C)(C)C)c1ccccc1` (some centres not stated) yielded a half-inhibitory concentration (IC50) in assay [1] of 103 nM. Further, the inhibition in assay [2] was over 98%.
Turning to `CC[C@H](C)[C@H](NC(=O)[C@H]1N(C(=O)[C@@H](O)[C@H](Cc2ccccc2)NC(=O)[C@@H](NC(=O)[C@@H](NC(C)=O)c2ccccc2)C(C)(C)C)CSC1(C)C)C(N)=O` (Ac-[Phg][Tle][X1][Thz(5,5-Me2)]I-NH2), the IC50 in assay [1] came to 144 nM. For the same compound, the inhibition in assay [2] was over 98%.
